Data taken from ChEMBL document CHEMBL3046177, “Plant growth inhibitory activity of p-hydroxyacetophenones and tremetones from Chilean endemic Baccharis species and some analogous: a comparative study” (J Agric Food Chem, 2002).
Activity calls are given as the source filed them. No cut-off for these calls is given here.

Experiments:
Lolium multiflorum [1] = assay: Phytotoxicity against Lolium multiflorum (Italian ryegrass) assessed as inhibition of seed germination after 48 hr; assay type: functional
In short: (§1)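 Seeds of uniform size on Whatman No.1 filter paper in 85 mm Petri dishes, wetted with 8 or 10 mL deionized water or test solution (MeOH < 1%); controls got matching water/methanol. Sealed, incubated at 28 °C in the dark, scored at 48 h intervals; germination = 1 mm radicle extrusion. Three replicates.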

[2] = system: Lolium multiflorum (ryegrass); assay: Phytotoxicity against Lolium multiflorum (ryegrass) assessed as inhibition of seed germination at 500 uM after 48 hr
Trifolium pratense [3] = assay: Phytotoxicity against Trifolium pratense (red clover) assessed as inhibition of root development during seeding stage after 120 hr; assay type: functional, organism-based; details: for IC50: read-out: I50
In short: (§2)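 Petri-dish seedling assay on filter paper wetted with test solution (MeOH < 1%), 28 °C in the dark. Coleoptile/hypocotyl and root lengths of all germinated seeds measured after 120 h, then plants dried to constant weight at 40 °C. Three replicates; 50% inhibitory concentrations by Probit analysis of percent inhibition versus concentration.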

Physalis ixocarpa [4] = assay: Phytotoxicity against Physalis ixocarpa assessed as inhibition of seed respiration during germination after 24 hr; assay type: functional, organism-based
In short: (§3)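 Oxygen uptake of germinating seeds measured polarographically with a Clark-type electrode at 25 °C in a nonilluminated cell over 5 and 10 min, at several compound concentrations. Expressed as percent of control (100%). Three experiments; RI50 from Probit analysis.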

Lolium multiflorum [5] = assay: Phytotoxicity against Lolium multiflorum (Italian ryegrass) assessed as inhibition of seed germination at 500 uM after 48 hr; assay type: functional; in short: as §1
Lactuca sativa [6] = assay: Phytotoxicity against Lactuca sativa (lettuce) assessed as inhibition of shoot development during seeding stage after 120 hr; assay type: functional, organism-based; details: for IC50: read-out: I50; in short: as §2
Physalis ixocarpa [7] = assay: Phytotoxicity against Physalis ixocarpa assessed as inhibition of seed germination after 48 hr; assay type: functional; in short: as §1
Lolium multiflorum [8] = assay: Phytotoxicity against Lolium multiflorum (Italian ryegrass) assessed as inhibition of root development during seeding stage after 120 hr; assay type: functional, organism-based; details: for IC50: read-out: I50; in short: as §2
Trifolium pratense [9] = assay: Increase of shoot development during seeding stage in Trifolium pratense (red clover) at 200 uM after 120 hr; assay type: functional, organism-based; in short: as §2
Physalis ixocarpa [10] = assay: Phytotoxicity against Physalis ixocarpa assessed as inhibition of shoot development during seeding stage after 120 hr; assay type: functional, organism-based; details: for IC50: read-out: I50; in short: as §2
Lolium multiflorum [11] = assay: Phytotoxicity against Lolium multiflorum (Italian ryegrass) assessed as inhibition of seed respiration during germination after 24 hr; assay type: functional, organism-based; in short: as §3
Trifolium pratense [12] = assay: Phytotoxicity against Trifolium pratense (red clover) assessed as inhibition of seed respiration during germination after 24 hr; assay type: functional, organism-based; in short: as §3
Lactuca sativa [13] = assay: Phytotoxicity against Lactuca sativa (lettuce) assessed as inhibition of seed germination after 48 hr; assay type: functional; in short: as §1
Lactuca sativa [14] = assay: Increase of root development during seeding stage in Lactuca sativa (lettuce) at 50 to 300 uM after 120 hr; assay type: functional, organism-based; in short: as §2
Trifolium pratense [15] = assay: Increase of root development during seeding stage in Trifolium pratense (red clover) at 50 to 300 uM after 120 hr; assay type: functional, organism-based; in short: as §2
Physalis ixocarpa [16] = assay: Increase of shoot development during seeding stage in Physalis ixocarpa up to 50 uM after 120 hr; assay type: functional, organism-based; in short: as §2
Trifolium pratense [17] = assay: Phytotoxicity against Trifolium pratense (red clover) assessed as inhibition of shoot development during seeding stage after 120 hr; assay type: functional, organism-based; details: for IC50: read-out: I50; in short: as §2
Trifolium pratense [18] = assay: Phytotoxicity against Trifolium pratense (red clover) assessed as inhibition of seed germination after 48 hr; assay type: functional; in short: as §1
Lactuca sativa [19] = assay: Phytotoxicity against Lactuca sativa (lettuce) assessed as inhibition of root development during seeding stage after 120 hr; assay type: functional, organism-based; details: for IC50: read-out: I50; in short: as §2
Lolium multiflorum [20] = assay: Phytotoxicity against Lolium multiflorum (Italian ryegrass) assessed as inhibition of shoot development during seeding stage after 120 hr; assay type: functional, organism-based; details: for IC50: read-out: I50; in short: as §2
Physalis ixocarpa [21] = assay: Phytotoxicity against Physalis ixocarpa assessed as inhibition of root development during seeding stage after 120 hr; assay type: functional, organism-based; details: for IC50: read-out: I50; in short: as §2
Lactuca sativa [22] = assay: Phytotoxicity against Lactuca sativa (lettuce) assessed as inhibition of seed respiration during germination after 24 hr; assay type: functional, organism-based; in short: as §3
[23] = system: Radical scavenging activity; assay: Antioxidant activity assessed as DPPH free radical scavenging activity after 30 min by TLC autographic assay; assay type: functional; details: in the assay text read “spectrophotometric assay” for “TLC autographic assay”; read-out: I50
[24] = Antioxidant activity assessed as inhibition of bleaching of water soluble crocin measured every 5 min by spectrophotometric analysis; assay type: functional
In short: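 Aqueous mixture of 10 µM crocin, 1 mM t-BuOOH and 0.5 M t-BuOH with serial dilutions of test compound, placed under UV254 light; crocin bleaching (absorbance decrease) and fluorescence emission at 440 and 470 nm followed every 5 min. Three experiments, mean ± SEM.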

Spinacia oleracea [25] = assay: Inhibition of ATP synthesis in Spinacia oleracea (spinach) chloroplasts; assay type: functional
In short: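 Spinach thylakoids in 100 mM sorbitol, 5 mM MgCl2, 10 mM KCl, 1 mM Na+-tricine, pH 8, with 50 µM methyl viologen as Hill-reaction electron acceptor. Illuminated at 20 °C through 1% CuSO4 filter. ATP synthesis measured titrimetrically.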

Lolium multiflorum [26] = assay: Phytotoxicity against Lolium multiflorum (Italian ryegrass) assessed as inhibition of seed respiration during germination after 72 hr; assay type: functional, organism-based; details: read-out: I50; in short: as §3
Spinacia oleracea [27] = assay: Inhibition of H+ uptake in Spinacia oleracea (spinach) chloroplasts; assay type: functional; details: for IC50: read-out: I50
In short: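 Spinach thylakoids (from isolated chloroplasts, in sorbitol/tricine/MgCl2/NaCl buffer, pH 7.8) in 100 mM sorbitol, 5 mM MgCl2, 10 mM KCl, 1 mM Na+-tricine, pH 8, with 50 µM methyl viologen. Illuminated at 20 °C through 1% CuSO4 filter. H+ uptake recorded as pH rise from 8.0 to 8.1 with combination microelectrode on expanded scale.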

Physalis ixocarpa [28] = assay: Phytotoxicity against Physalis ixocarpa assessed as inhibition of seed respiration during germination after 72 hr; assay type: functional, organism-based; details: read-out: I50; in short: as §3
Trifolium pratense [29] = assay: Phytotoxicity against Trifolium pratense (red clover) assessed as inhibition of seed respiration during germination after 72 hr; assay type: functional, organism-based; details: read-out: I50; in short: as §3
Lactuca sativa [30] = assay: Phytotoxicity against Lactuca sativa (lettuce) assessed as inhibition of seed respiration during germination after 72 hr; assay type: functional, organism-based; details: read-out: I50; in short: as §3
Phaseolus vulgaris = assay: Inhibition of mitochondrial respiration in Phaseolus vulgaris root mitochondria assessed as reduction of oxygen uptake; assay type: functional; details: read-out: I50
In short: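 Mitochondria from roots of 72 h dark-grown (28 °C) bean seedlings, Percoll-gradient purified, 0.3-0.5 mg protein (Bradford) per run; integrity checked with HCN. Compounds in 0.5% methanol added after a constant state 3 rate with […] was reached. O2 uptake by Clark electrode; control is mitochondria with 0.5% MeOH. Three experiments; I50 by Probit.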

| Structure (SMILES) | GI50 (Lolium multiflorum [1]) | inhibition at 500 µM [2] [%] | I50 (Physalis ixocarpa [4]) | inhibition at 500 µM (Lolium multiflorum [5]) [%] | GI50 (Physalis ixocarpa [7]) | I50 (Physalis ixocarpa [10]) | I50 (Lolium multiflorum [11]) | I50 (Trifolium pratense [12]) | GI50 (Lactuca sativa [13]) | GI50 (Trifolium pratense [18]) | I50 (Physalis ixocarpa [21]) | I50 (Lactuca sativa [22]) | IC50 (Trifolium pratense [3]) [µM] | IC50 (Lactuca sativa [6]) [µM] | IC50 (Lolium multiflorum [8]) [µM] | IC50 (Physalis ixocarpa [10]) [µM] | IC50 (Trifolium pratense [17]) [µM] | IC50 (Lactuca sativa [19]) [µM] | IC50 (Lolium multiflorum [20]) [µM] | IC50 (Physalis ixocarpa [21]) [µM] | further results |
| --- | --- | --- | --- | --- | --- | --- | --- | --- | --- | --- | --- | --- | --- | --- | --- | --- | --- | --- | --- | --- | --- |
| CC(=O)c1ccc(Br)cc1 | inactive | 30 | inactive | 30 | inactive | inactive | inactive | inactive | inactive | inactive | inactive | inactive | – | – | – | – | – | – | – | – | I50 (Trifolium pratense [3]): inactive; I50 (Lactuca sativa [6]): inactive; I50 (Lolium multiflorum [8]): inactive; Activity (Trifolium pratense [9]): Active; Activity (Lactuca sativa [14]): Active; Activity (Trifolium pratense [15]): Active; Activity (Physalis ixocarpa [16]): Active; I50 (Trifolium pratense [17]): inactive; I50 (Lactuca sativa [19]): inactive; I50 (Lolium multiflorum [20]): inactive |
| CC(=O)c1ccc2c(c1O)C[C@H](C1(C)CO1)O2 (some centres undefined) | 10.4 µM | – | – | – | 8.7 µM | – | – | – | 11.5 µM | 7.1 µM | – | – | 7.1 | 10.5 | 11.9 | 7.7 | 7.2 | 10.9 | 11.2 | 9.9 | IC50 [23]: 30.6 µM; inhibition [24]: Active; inhibition (Spinacia oleracea [25]): Dose-dependent effect; IC50 (Lolium multiflorum [26]): 18 µM; inhibition (Spinacia oleracea [27]): Dose-dependent effect; IC50 (Spinacia oleracea [27]): 13.8 µM; IC50 (Physalis ixocarpa [28]): 15.8 µM; IC50 (Trifolium pratense [29]): 10.1 µM; IC50 (Lactuca sativa [30]): 11 µM; IC50 (Phaseolus vulgaris): 17.1 µM |
| CC(=O)c1ccc2c(c1)C[C@H](C(C)C)O2 [10,11-DIHYDRO TREMETONE] | 31.5 µM | – | inactive | – | 24.7 µM | – | inactive | inactive | 25.9 µM | 27.9 µM | – | inactive | 28.6 | 17.3 | 31.9 | 20.1 | 23.2 | 17.4 | 29.3 | 19.1 | – |
| O=C1C(O)=C(O)C(=O)C(O)=C1O [TETROQUINONE] | – | – | – | – | – | – | – | – | – | – | – | – | – | – | – | – | – | – | – | – | IC50 [23]: 9.37 µM |
| C=C(C)[C@H]1Cc2cc(C(C)=O)ccc2O1 [TREMETONE] | 37.5 µM | – | inactive | – | 31.8 µM | – | inactive | inactive | 45 µM | 35.5 µM | – | inactive | 34.9 | 45 | 36.1 | 7.7 | 35.5 | 44.2 | 35 | 18.6 | inhibition [24]: Active; inhibition (Spinacia oleracea [25]): Dose-dependent effect; inhibition (Spinacia oleracea [27]): Dose-dependent effect; IC50 (Spinacia oleracea [27]): 70.7 µM |
| CC(=O)c1ccccc1 [ACETOPHENONE] | 128 µM | 30 | inactive | 30 | inactive | inactive | inactive | inactive | 47 µM | 137 µM | inactive | inactive | 134 | 49.5 | 128 | – | 137 | 45.7 | 126 | – | – |
